Measured values from publication PMC3142331 (Molecular cell, 2011).

Tests used:
Mce F367N = experiment: fluorescence polarization binding; design: species or system mouse; settings: pH 7.0, 23°C; versus wild-type
Procedure, shortened: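 N-terminally fluorescein-labelled 11-aa CTD peptide (phosphorylated at central Ser2 and Ser5) was titrated with increasing concentrations of E. coli-expressed recombinant Mce protein, wild-type or mutant. Polarization was read at 23°C, pH 7.0, and Kd was derived from the binding curves. Three independent experiments were run in triplicate; error is one standard deviation.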

Mce-V372Y/C383Y = Mce-V372Y/C383Y (Mus musculus, UniProt O55236, C383Y/V372Y); experiment: fluorescence polarization binding; settings: pH 7.0, 23°C
Mce-V372Y/C383Y, sequence (O55236 227-567 V372Y/C383Y): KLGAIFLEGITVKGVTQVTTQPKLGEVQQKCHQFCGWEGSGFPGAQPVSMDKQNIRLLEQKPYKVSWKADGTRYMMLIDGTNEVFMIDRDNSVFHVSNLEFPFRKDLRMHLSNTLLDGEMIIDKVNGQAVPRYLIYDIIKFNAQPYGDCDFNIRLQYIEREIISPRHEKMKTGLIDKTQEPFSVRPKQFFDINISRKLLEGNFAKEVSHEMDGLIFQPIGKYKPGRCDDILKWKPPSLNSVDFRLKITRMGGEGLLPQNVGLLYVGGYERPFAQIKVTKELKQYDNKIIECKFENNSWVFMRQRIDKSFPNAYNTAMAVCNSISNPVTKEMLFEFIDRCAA

## C[C@@H](O)[C@H](NC(=O)[C@@H]1CCCN1C(=O)[C@H](CO)NC(=O)c1ccc2c(c1)C(=O)OC21c2ccc(O)cc2Oc2cc(O)ccc21)C(=O)N[C@@H](COP(=O)(O)O)C(=O)N1CCC[C@H]1C(=O)N[C@@H](CO)C(=O)N[C@@H](Cc1ccc(O)cc1)C(=O)N[C@@H](COP(=O)(O)O)C(=O)N1CCC[C@H]1C(=O)N[C@H](C(=O)N[C@@H](CO)C(=O)O)[C@@H](C)O [Fluor-S2P3T4S5PP6S7Y1S2PP3T4S5]
Mce F367N
  effect of mutation on binding: No effect in binding was observed
Mce-V372Y/C383Y
  increase in Kd compared to wild-type Mce: 4 fold
